Laboratory results as given in PMC9441147 (Drug Design, Development and Therapy, 2022).
In brackets after ≈: the same amount, converted by molar mass.

How the values were obtained:
JAK1 = JAK1 (Homo sapiens, UniProt P23458); conditions: biochemical assays; cited from earlier work
Basic pKa, measured = type: physicochemical
STAT5b phosphorylation = experiment: pSTAT5b in whole lung homogenate, OVA-challenged rats; type: in vivo, rat; conditions: IT dosing, 2 hours after OVA challenge, vs OVA/vehicle
How it was run: (§1)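 In the OVA-sensitized, OVA-challenged rat model, test compound was given IT 1 h before challenge. Post-caval lung lobes taken 2 h after challenge were powderized in liquid nitrogen and lysed in buffer with protease/phosphatase inhibitors. Protein was measured by Bradford assay. Lysate (10 µg protein) was run on MSD phospho-STAT3/STAT5a/STAT5b/Akt(T308) plates, and blank-subtracted electrochemiluminescence was read.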

NF-κB = NF-κB p65 analysis in lung tissue, OVA rat model; type: in vivo; conditions: lung tissue 2 hours after OVA challenge
How it was run: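 In the OVA-sensitized, OVA-challenged rat model, test compound was given IT 1 h before challenge. Lungs were powderized 2 h after challenge and nuclear extracts prepared with a nuclear extraction kit. Nuclear extract (10 µg) was assayed for NF-κB p65 activation by TransAm ELISA-type assay.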

[1] = Kinetic solubility, pH 6.8; type: physicochemical; conditions: pH 6.8, aqueous buffer, kinetic from dmso stock
STAT5a phosphorylation = experiment: pSTAT5a in whole lung homogenate, OVA-challenged rats; type: in vivo, rat; conditions: IT dosing, 2 hours after OVA challenge, vs OVA/vehicle
How it was run: as §1

[2] = test system: IL-4-induced STAT6 phosphorylation in human CD4+ T cells; experiment: IL-4-induced STAT6 phosphorylation, flow cytometry; type: cell-based; conditions: read-out: IC50, IL-4, STAT6
How it was run: (§2)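 PBMCs were isolated by density gradient from healthy human donor blood, sometimes enriched for lymphocytes or monocytes, and rested. Cells were preincubated with serially diluted test compound (DMSO vehicle), then stimulated with the relevant cytokine. They were fixed (formaldehyde), permeabilized and stained for phospho-STAT, with isotype-control gates and surface-marker cell gating. Flow cytometry gave % phospho-STAT+ cells. Inhibition was calculated versus vehicle-treated stimulated cells to derive IC50.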

JAK3 = target: T1, JAK3 (Homo sapiens, UniProt P52333); experiment: JAK3 enzymatic assay, 1 mM ATP; type: biochemical
T1 sequence (P52333 1-1124): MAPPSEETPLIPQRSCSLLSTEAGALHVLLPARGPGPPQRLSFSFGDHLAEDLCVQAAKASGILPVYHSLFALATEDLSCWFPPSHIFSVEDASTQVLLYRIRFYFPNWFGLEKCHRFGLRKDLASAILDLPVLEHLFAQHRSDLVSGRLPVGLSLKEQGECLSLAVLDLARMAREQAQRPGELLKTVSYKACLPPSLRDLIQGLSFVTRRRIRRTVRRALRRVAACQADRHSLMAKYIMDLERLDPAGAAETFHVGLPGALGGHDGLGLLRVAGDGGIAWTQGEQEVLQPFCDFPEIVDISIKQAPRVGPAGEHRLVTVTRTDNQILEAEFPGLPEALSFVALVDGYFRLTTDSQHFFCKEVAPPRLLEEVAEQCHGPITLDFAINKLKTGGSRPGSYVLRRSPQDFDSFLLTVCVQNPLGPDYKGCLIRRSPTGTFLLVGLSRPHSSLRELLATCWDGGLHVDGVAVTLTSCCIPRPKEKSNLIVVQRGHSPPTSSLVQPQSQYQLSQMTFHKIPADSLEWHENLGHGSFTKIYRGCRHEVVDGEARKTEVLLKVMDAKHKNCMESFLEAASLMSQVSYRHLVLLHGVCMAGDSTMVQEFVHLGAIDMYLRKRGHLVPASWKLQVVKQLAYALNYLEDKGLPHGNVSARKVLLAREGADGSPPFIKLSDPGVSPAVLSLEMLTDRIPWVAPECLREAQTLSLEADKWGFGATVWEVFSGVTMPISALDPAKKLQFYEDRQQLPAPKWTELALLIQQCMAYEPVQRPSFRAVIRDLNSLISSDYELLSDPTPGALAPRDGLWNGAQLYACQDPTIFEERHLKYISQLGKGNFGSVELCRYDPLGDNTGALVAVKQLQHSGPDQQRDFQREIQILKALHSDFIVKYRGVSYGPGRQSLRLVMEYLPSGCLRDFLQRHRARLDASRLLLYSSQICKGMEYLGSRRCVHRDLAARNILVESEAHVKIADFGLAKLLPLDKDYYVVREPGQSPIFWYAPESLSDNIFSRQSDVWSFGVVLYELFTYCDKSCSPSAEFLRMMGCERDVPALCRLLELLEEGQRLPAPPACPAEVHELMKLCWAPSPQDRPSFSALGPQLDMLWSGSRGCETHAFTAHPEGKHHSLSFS

[3] = Thermodynamic solubility, pH 7.4; type: physicochemical
[4] = In vitro rat plasma protein binding; type: in vitro ADME
[5] = In vivo plasma PK after IV dosing in rats; conditions: rat
How it was run: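 Rats received a single IV bolus of test compound, at 1.0 or 0.5 mg/kg depending on compound; n=2. Plasma was then sampled to derive clearance, steady-state volume of distribution and terminal half-life.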

[6] = test system: TSLP-induced production of CCL17 in human CD14+ monocytes; experiment: TSLP-induced CCL17 release in monocytes; type: cell-based; conditions: Monocyte, read-out: IC50, TSLP, CCL17
How it was run: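 Human monocytes were taken from PBMCs isolated by density gradient from healthy donor blood. They were preincubated with serially diluted test compound (DMSO vehicle), then stimulated with recombinant TSLP. Supernatants were collected by brief centrifugation, and released CCL17 was quantified by ELISA or MSD U-plex immunoassay. Reduction versus vehicle-treated stimulated cells gave IC50.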

[7] = Lung and plasma PK after single intratracheal dose in treatment-naïve rats; type: in vivo; conditions: rat
How it was run: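 Treatment-naïve rats were given a single IT dose, at a lung-deposited dose of 52 or 30 µg/kg depending on compound. Plasma and lungs were sampled at 0.03, 0.5, 2, 6, 8 and 24 h, three animals per time point. Post-caval lobes were bead-homogenized in Ringer's solution. Samples were protein-precipitated with acetonitrile containing 0.2% formic acid and internal standard, then analysed by LC-MS/MS.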

[8] = test system: IL-13-induced STAT6 phosphorylation in human CD14+ monocytes; experiment: IL-13-induced STAT6 phosphorylation in monocytes; type: cell-based; conditions: Monocyte, read-out: IC50, IL-13, STAT6
How it was run: as §2

[9] = Caco-2 permeability, pH 6.5; type: in vitro ADME; conditions: human, Caco-2, pH 6.5
[10] = test system: IL-12-induced STAT4 phosphorylation in human CD3+ T cells and CD56+ NK cells; experiment: IL-12-induced STAT4 phosphorylation, flow cytometry; type: cell-based; conditions: T-cell, read-out: IC50, IL-12, STAT4
How it was run: as §2

[11] = test system: IFNα-induced STAT1 phosphorylation in human T cells or monocytes; experiment: IFNα-induced STAT1 phosphorylation, flow cytometry; type: cell-based; conditions: read-out: IC50, IFNα, STAT1
How it was run: as §2

[12] = test system: IL-2-induced STAT5 phosphorylation in human T cells; experiment: IL-2-induced STAT5 phosphorylation in human T cells, flow cytometry; type: cell-based; conditions: T-cell, read-out: IC50, IL-2, STAT5 (human)
How it was run: as §2

STAT3 phosphorylation = experiment: pSTAT3 in whole lung homogenate, OVA-challenged rats; type: in vivo, rat; conditions: IT dosing, 2 hours after OVA challenge, vs OVA/vehicle
How it was run: as §1

OVA-challenged rats = experiment: Airway and lung inflammation in OVA-induced rat model of asthma; type: in vivo; conditions: IT
How it was run: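 Rats sensitized IP with OVA (100 µg/rat) in aluminium/magnesium hydroxide on days 0, 14, 21 and challenged day 28 with 1% aerosolized OVA for 30 min. Test compound was given IT under isoflurane at 1 mL/kg, 1 h before challenge (100–3000 µg/kg). BAL (2 × 3 mL RPMI) was taken 24 h post-challenge. Leukocytes were counted automatically, with differentials from Wright-stained cytospins; n=7–10/group.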

pAkt = pAkt analysis in lung tissue, OVA rat model; type: in vivo; conditions: lung tissue 2 hours after OVA challenge
How it was run: as §1

[13] = test system: phosphorylated STAT3-positive cell nuclei; experiment: pSTAT3 immunohistochemistry of lung sections, OVA-challenged rats; type: in vivo, rat; conditions: OVA/AZD4604 1 mg/kg versus OVA/vehicle

JAK1, sequence (P23458 whole entry): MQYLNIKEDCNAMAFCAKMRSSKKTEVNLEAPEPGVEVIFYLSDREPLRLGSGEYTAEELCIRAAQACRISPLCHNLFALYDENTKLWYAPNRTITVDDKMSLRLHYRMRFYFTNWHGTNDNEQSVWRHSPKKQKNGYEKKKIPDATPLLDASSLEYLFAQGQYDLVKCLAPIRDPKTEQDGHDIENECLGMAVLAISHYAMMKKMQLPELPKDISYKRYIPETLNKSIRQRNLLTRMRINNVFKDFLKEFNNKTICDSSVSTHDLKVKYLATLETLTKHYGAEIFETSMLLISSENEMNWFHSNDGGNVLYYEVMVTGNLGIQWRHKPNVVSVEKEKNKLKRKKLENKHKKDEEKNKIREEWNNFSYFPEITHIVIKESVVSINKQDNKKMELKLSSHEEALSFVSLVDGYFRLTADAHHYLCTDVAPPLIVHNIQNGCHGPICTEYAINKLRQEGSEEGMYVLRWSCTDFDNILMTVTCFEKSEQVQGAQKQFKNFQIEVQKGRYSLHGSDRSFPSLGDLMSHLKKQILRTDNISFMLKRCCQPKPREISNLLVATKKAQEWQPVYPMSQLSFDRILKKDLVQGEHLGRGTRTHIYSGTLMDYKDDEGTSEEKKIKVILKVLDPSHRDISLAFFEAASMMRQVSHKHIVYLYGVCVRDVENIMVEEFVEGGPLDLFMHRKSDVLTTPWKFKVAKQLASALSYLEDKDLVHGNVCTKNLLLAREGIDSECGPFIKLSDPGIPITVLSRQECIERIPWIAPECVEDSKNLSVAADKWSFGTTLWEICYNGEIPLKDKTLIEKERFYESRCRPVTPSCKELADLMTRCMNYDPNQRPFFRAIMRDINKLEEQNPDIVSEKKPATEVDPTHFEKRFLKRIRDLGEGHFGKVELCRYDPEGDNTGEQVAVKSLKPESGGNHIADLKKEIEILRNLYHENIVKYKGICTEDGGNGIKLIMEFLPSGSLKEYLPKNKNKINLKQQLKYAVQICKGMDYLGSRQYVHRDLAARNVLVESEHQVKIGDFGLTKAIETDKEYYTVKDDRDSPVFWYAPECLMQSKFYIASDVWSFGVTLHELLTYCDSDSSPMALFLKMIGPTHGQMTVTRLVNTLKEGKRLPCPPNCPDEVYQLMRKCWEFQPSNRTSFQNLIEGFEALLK

## CN(CCC#N)C1CCN(C(=O)Cn2cc(NC(=O)c3cnn4cccnc34)c(-c3cc(Cl)ccc3OC(F)F)n2)CC1 [GDC-0214]
JAK1
  increased selectivity for JAK1 over JAK2: twofold

## CN(CCC#N)C1CCN(C(=O)Cn2cc(NC(=O)c3cnn4cccnc34)c(-c3cc(Cl)ccc3OC(F)F)n2)CC1 [iJak-381]
JAK1
  increased selectivity for JAK1 over JAK2: sixfold

## COC[C@H](C(=O)Nc1cccc2c(-c3nc(Nc4cccc(S(C)(=O)=O)c4F)ncc3F)c[nH]c12)N1CCN(C)CC1 [AZD4604]
Basic pKa, measured
  pKa: 7.9
STAT5b phosphorylation
  STAT5b phosphorylation in whole lung homogenates: dose-dependently inhibited
NF-κB
  effect on NF-κB: no significant effect
[1]
  solubility kinetic: 18 µM (≈ 10.8 µg/mL)
STAT5a phosphorylation
  STAT5a phosphorylation in whole lung homogenates: dose-dependently inhibited
[2]
  IC50: 16.9 nM
JAK3
  IC50: > 10000 nM
[3]
  solubility thermodynamic: 6.6 µM (≈ 3.96 µg/mL)
[4]
  In vitro rat plasma protein binding, % free: 10.4 % free
[5]
  Vd: 9.9 L/kg
  clearance: 33 mL/min/kg
  half-life: 4.2 h
[6]
  IC50: 57 nM
[7]; IT, assuming 100% lung deposition
  proportion of the dose remaining in whole lung tissue 24 hours after administration: 0.3%
[7]; lung, inhaled or intranasal
  half-life: ~5 h
[7]; lung, other: intratracheal
  half-life: 5 h
[7]; plasma, inhaled or intranasal
  half-life: ~5 h
[8]
  IC50: 23.1 nM
[9]
  Papp: 6.7 ×10⁻⁶ cm/s
[10]
  IC50: 98 nM
[11]
  IC50: 1.2 nM
[12]
  IC50: 21 nM
STAT3 phosphorylation
  STAT3 phosphorylation in whole lung homogenates: dose-dependently inhibited
OVA-challenged rats; 24 hours after OVA challenge, vs OVA/vehicle
  eosinophil numbers in BALF: numerically reduced
OVA-challenged rats; 24 hours after OVA challenge, vs vehicle, to levels seen in saline-challenged animals
  eosinophil numbers in lung tissue: reduced
OVA-challenged rats; vs OVA/vehicle
  cytokines eotaxin and IL-1β in BALF: numerically lowered
  levels of lymphocytes, neutrophils, and macrophages in BALF: numerically lowered
pAkt
  effect on pAkt: no significant effect
[13]; P < 0.01
  proportion of phosphorylated STAT3-positive cell nuclei in endothelium and bronchial epithelium: significantly reduced
[13]; P < 0.05
  proportion of phosphorylated STAT3-positive cell nuclei in the alveolar epithelium: significantly reduced
